From ChEMBL document CHEMBL4304758, “Development of Peptide-Based Sirtuin Defatty-Acylase Inhibitors Identified by the Fluorescence Probe, SFP3, That Can Efficiently Measure Defatty-Acylase Activity of Sirtuin” (J Med Chem, 2019)
Structures can show the parent of a compound that is named as a salt. Calls of active or inactive are those of the source. The calls are words filed in the database; no cut-off is given here. Residues, ends and D or L forms follow the SMILES beside them. *: point of attachment. Phenylacetyl(4-E-phenylazo) = O=C(Cc1ccc(/N=N/c2ccccc2)cc1)*; X5 = CCN(CC)c1ccc(/N=N/c2ccc(CC(=O)*)cc2)cc1; X3 = CN(C)c1ccc(/N=N/c2ccc(CCC(=O)*)cc2)cc1; X2 = CN(C)c1ccc(/N=N/c2ccc(C(=O)*)cc2)cc1; Tfa = O=C(C(F)(F)F)*

Columns and labels:
[1] = target: T1, NAD-dependent protein deacetylase sirtuin-3, mitochondrial (Homo sapiens) (UniProt Q9NTG7); test: Inhibition of recombinant human SIRT3 (118 to 399 residues) defatty-acylase activity expressed in Escherichia coli at 2 uM using SFP3 as substrate measured at 5 mins interval for 60 mins in presence of NAD+ by fluorescence assay relative to control
T1 sequence (whole entry): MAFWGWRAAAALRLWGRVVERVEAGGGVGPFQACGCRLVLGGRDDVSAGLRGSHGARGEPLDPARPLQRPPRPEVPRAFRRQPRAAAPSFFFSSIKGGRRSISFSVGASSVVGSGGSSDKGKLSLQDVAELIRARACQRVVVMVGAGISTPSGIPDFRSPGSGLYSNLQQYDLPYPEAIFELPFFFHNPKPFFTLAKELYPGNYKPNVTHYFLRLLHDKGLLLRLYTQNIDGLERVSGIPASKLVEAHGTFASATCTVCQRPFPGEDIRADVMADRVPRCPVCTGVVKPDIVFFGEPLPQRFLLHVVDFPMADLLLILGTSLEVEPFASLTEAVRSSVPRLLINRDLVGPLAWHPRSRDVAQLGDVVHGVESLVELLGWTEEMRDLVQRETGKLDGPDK
Outline: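 SIRT3 at 60 nM final with 2.5 μM SFP3 and 500 μM NAD⁺ in Tris-HCl pH 8.0, 150 mM NaCl, 1 mM DTT, 0.05% Triton X-100. Final DMSO 0.2%, or 0.5% for AGK2/NAM. Fluorescence Ex 485/Em 535 nm every 5 min for 60 min at 37 °C. n = 3.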

HeLa = test: Cytotoxicity against human HeLa cells assessed as reduction in cell viability at 50 uM measured after 72 hrs by CCK8 assay; assay type: functional, cell-based
Outline: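 HeLa cells, 1.0 × 10⁴ per well on PLL-coated plates, grown overnight in DMEM with 10% FBS and penicillin/streptomycin, 37 °C, 5% CO₂. Compounds added in DMEM (2% DMSO stock), range 1.56–50 μM final, for 72 h. CCK-8 reagent then 2 h at 37 °C, absorbance read at 450 nm. DMSO control.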

[2] = target: T2, NAD-dependent protein deacetylase sirtuin-1 (Homo sapiens) (UniProt Q96EB6); test: Inhibition of recombinant human C-terminal His6-tagged SIRT1 (Met1 to Ser747 residues) defatty-acylase activity expressed in Escherichia coli at 2 uM using SFP3 as substrate measured at 5 mins interval for 60 mins in presence of NAD+ by fluorescence assay relative to control
T2 sequence (whole entry): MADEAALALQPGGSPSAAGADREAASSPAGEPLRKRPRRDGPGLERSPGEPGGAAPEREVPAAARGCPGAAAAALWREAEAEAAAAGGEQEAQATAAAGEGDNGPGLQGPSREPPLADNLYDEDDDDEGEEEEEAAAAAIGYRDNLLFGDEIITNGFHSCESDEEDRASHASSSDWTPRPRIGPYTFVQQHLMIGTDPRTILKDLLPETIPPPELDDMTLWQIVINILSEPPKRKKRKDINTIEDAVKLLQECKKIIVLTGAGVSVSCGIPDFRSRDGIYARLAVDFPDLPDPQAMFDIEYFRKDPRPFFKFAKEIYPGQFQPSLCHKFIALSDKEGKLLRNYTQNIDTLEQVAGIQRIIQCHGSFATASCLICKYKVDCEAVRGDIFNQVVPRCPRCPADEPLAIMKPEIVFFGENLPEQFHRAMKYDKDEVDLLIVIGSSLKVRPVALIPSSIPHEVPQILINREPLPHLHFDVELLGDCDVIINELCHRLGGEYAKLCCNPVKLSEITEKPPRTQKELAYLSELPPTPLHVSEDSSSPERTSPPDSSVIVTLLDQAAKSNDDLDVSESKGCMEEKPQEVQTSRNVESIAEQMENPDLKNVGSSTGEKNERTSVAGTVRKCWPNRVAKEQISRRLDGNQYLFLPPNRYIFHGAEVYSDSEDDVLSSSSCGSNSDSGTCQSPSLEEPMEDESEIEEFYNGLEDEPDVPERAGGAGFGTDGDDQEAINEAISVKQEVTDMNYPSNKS

[3] = target: T1, NAD-dependent protein deacetylase sirtuin-3, mitochondrial (Homo sapiens); test: Inhibition of recombinant human SIRT3 (118 to 399 residues) demyristoylase activity expressed in Escherichia coli at 1 uM using p53(Myr)-AMC as substrate measured after 3 hrs in presence of NAD+ and trypsin by fluorescence assay relative to control
Outline: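 SIRT3 at 120 nM with 50 μM p53(Myr)-AMC and 500 μM NAD⁺ in Tris-HCl pH 8.0/NaCl/DTT/Triton buffer, 0.5% DMSO, 3 h at room temperature. Trypsin (100 nM) plus nicotinamide (1 mM) then added. Fluorescence Ex 355/Em 460 nm every 5 min for 20 min at 37 °C. n = 3.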

[4] = target: T2, NAD-dependent protein deacetylase sirtuin-1 (Homo sapiens); test: Inhibition of recombinant human C-terminal His6-tagged SIRT1 (Met1 to Ser747 residues) demyristoylase activity expressed in Escherichia coli at 1 uM using p53(Myr)-AMC as substrate measured after 3 hrs in presence of NAD+ and trypsin by fluorescence assay relative to control
Outline: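 SIRT1 at 14 nM final with 50 μM p53(Myr)-AMC and 500 μM NAD⁺ in Tris-HCl pH 8.0/NaCl/DTT/Triton buffer, 0.5% DMSO, 3 h at room temperature. Trypsin (100 nM final) plus nicotinamide (1 mM final) then added. Fluorescence Ex 355/Em 460 nm read every 5 min for 20 min at 37 °C. n = 3.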

[5] = target: NAD-dependent protein deacylase sirtuin-6 (Homo sapiens) (UniProt Q8N6T7); test: Inhibition of recombinant human N-terminal polyhis-tagged SIRT6 (1 to 355 residues) defatty-acylase activity expressed in Escherichia coli at 2 uM using SFP3 as substrate measured at 5 mins interval for 60 mins in presence of NAD+ by fluorescence assay relative to control
[6] = target: T3, NAD-dependent protein deacetylase sirtuin-2 (Homo sapiens) (UniProt Q8IXJ6); test: Inhibition of recombinant human SIRT2 demyristoylase activity at 1 uM using p53(Myr)-AMC as substrate measured after 3 hrs in presence of NAD+ and trypsin by fluorescence assay relative to control
T3 sequence (whole entry): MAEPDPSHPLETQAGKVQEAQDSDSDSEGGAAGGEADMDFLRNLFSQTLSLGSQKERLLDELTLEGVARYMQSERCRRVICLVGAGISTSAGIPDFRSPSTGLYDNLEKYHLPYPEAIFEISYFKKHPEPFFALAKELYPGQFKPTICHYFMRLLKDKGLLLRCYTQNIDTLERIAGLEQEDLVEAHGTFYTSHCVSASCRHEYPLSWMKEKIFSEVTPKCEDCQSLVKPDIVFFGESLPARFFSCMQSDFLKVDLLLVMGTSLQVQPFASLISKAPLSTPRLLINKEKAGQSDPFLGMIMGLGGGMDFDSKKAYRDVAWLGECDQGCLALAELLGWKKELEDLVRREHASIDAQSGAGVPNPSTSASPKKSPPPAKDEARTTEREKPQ

[7] = target: T3, NAD-dependent protein deacetylase sirtuin-2 (Homo sapiens); test: Inhibition of recombinant human SIRT2 defatty-acylase activity at 2 uM using SFP3 as substrate measured at 5 mins interval for 60 mins in presence of NAD+ by fluorescence assay relative to control
[8] = target: T3, NAD-dependent protein deacetylase sirtuin-2 (Homo sapiens); test: Inhibition of recombinant human SIRT2 demyristoylase activity using H4K16-Myr as substrate measured after 2 hrs in presence of NAD+ by HPLC analysis
Outline: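 H4K16-Myr at 100 μM with 500 μM NAD⁺ and 175 nM SIRT2 in Tris-HCl pH 8.0/NaCl/Triton buffer without DTT, 0.5% DMSO, 2 h at 37 °C. Inhibitors at 0.1–10 μM; AGK2 at 50 μM, NAM at 500 μM. Stopped with HCl/MeOH. Demyristoylated H4K16 product measured by HPLC at 280 nm. Percent inhibition, n = 3.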

[9] = target: T3, NAD-dependent protein deacetylase sirtuin-2 (Homo sapiens); test: Inhibition of recombinant human SIRT2 deacylation activity using H4K16-Ac as substrate measured after 30 mins in presence of NAD+ by HPLC analysis
Outline: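 H4K16-Ac peptide at 100 μM with 500 μM NAD⁺ and 175 nM SIRT2 in Tris-HCl pH 8.0/NaCl/Triton buffer lacking DTT, 0.5% DMSO, 30 min at 37 °C. Inhibitors at 0.01–10 μM. Stopped with HCl in MeOH. Deacetylated product quantified by reversed-phase HPLC at 280 nm.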

[10] = target: T3, NAD-dependent protein deacetylase sirtuin-2 (Homo sapiens); test: Time-dependent inhibition of recombinant human SIRT2 defatty-acylase activity at 62.5 to 1000 nM using SFP3 as substrate measured at 5 mins interval for 60 mins in presence of NAD+ by fluorescence assay

NAD-dependent protein deacylase sirtuin-6 (Homo sapiens), sequence (Q8N6T7 whole entry, the tested form may be a part): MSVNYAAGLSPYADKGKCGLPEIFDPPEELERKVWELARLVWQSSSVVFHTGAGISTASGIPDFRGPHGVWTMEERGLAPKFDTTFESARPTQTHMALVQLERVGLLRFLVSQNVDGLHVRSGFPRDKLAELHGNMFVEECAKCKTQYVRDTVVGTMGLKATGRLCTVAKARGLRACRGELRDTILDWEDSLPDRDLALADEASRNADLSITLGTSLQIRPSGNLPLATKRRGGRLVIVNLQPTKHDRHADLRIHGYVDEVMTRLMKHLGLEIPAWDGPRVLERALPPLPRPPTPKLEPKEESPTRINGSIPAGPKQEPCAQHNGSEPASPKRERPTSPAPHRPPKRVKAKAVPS

SMILES	inhibition [1] [%]	Activity (HeLa)	inhibition [2] [%]	inhibition [3] [%]	inhibition [4] [%]	inhibition [5] [%]	inhibition [6] [%]	inhibition [7] [%]	inhibition [8]	inhibition [9]	TDI [10]
CCCCCCCCCCCCCC(=S)NCCCC[C@H](NC(=O)OCc1ccccc1)C(=O)Nc1ccccc1	-0.9	Active	0.81	-1.2	2.7	-3.3	–	–	–	–	–
CC[C@H](C)[C@H](NC(C)=O)C(=O)N[C@@H](CCCCNC(=O)Cc1ccc(/N=N/c2ccccc2)cc1)C(=O)N[C@@H](CCCNC(=N)N)C(N)=O	–	–	–	–	–	28	–	–	–	–	–
C[C@H](NC(=O)[C@H](CCCCNC(=O)Cc1ccc(/N=N/c2ccc(O)cc2)cc1)NC(=O)OCc1ccccc1)C(N)=O	5.9	–	8.8	2.6	20	3.8	5.3	18	–	–	–
C[C@H](NC(=O)[C@H](CCCCNC(=O)Cc1ccc(/N=N/c2ccc(OCCc3ccccc3)cc2)cc1)NC(=O)OCc1ccccc1)C(N)=O	7	–	2	-0.13	6.3	-0.32	2.9	1.4	–	–	–
C[C@H](NC(=O)[C@H](CCCCNC(=O)Cc1ccc(/N=N/c2ccc(OCc3ccccc3)cc2)cc1)NC(=O)OCc1ccccc1)C(N)=O	-0.08	–	1.3	5.6	2.8	-7.4	3.2	13	–	–	–
Cc1cc(C)nc(SCC(=O)Nc2ncc(Cc3cccc4ccccc34)s2)n1	–	–	–	–	–	-2.2	–	–	–	–	–
CC[C@H](C)[C@H](NC(=O)[C@H](CCCNC(=N)N)NC(C)=O)C(=O)N[C@@H](CCCCNC(=O)Cc1ccc(/N=N/c2ccccc2)cc1)C(=O)N[C@@H](CCCNC(=N)N)C(=O)N[C@@H](Cc1ccc(O)cc1)C(N)=O (Ac-RIK(Phenylacetyl(4-E-phenylazo))RY-NH2)	–	inactive	–	–	–	32	–	–	Dose-dependent effect	Dose-dependent effect	–
CC[C@H](C)[C@H](NC(=O)[C@H](CCCNC(=N)N)NC(C)=O)C(=O)N[C@@H](CCCCNC(=O)C(F)(F)F)C(=O)N[C@@H](CCCNC(=N)N)C(=O)N[C@@H](Cc1ccc(O)cc1)C(N)=O (Ac-RIK(Tfa)RY-NH2)	–	–	16	58	32	3.1	–	–	–	–	–
CC[C@H](C)[C@H](NC(=O)[C@H](CCCNC(=N)N)NC(C)=O)C(=O)N[C@@H](CCCCNC(=O)c1ccc(/N=N/c2ccc(N(C)C)cc2)cc1)C(=O)N[C@@H](CCCNC(=N)N)C(=O)N[C@@H](Cc1ccc(O)cc1)C(N)=O (Ac-RIK(X2)RY-NH2)	–	–	22	34	42	13	–	–	–	–	inactive
CC[C@H](C)[C@H](NC(=O)[C@H](CCCNC(=N)N)NC(C)=O)C(=O)N[C@@H](CCCCNC(=O)CCc1ccc(/N=N/c2ccc(N(C)C)cc2)cc1)C(=O)N[C@@H](CCCNC(=N)N)C(=O)N[C@@H](Cc1ccc(O)cc1)C(N)=O (Ac-RIK(X3)RY-NH2)	–	–	–	11	42	13	23	–	–	–	inactive
CC[C@H](C)[C@H](NC(=O)[C@H](CCCNC(=N)N)NC(C)=O)C(=O)N[C@@H](CCCCNC(=O)Cc1ccc(/N=N/c2ccc(N(CC)CC)cc2)cc1)C(=O)N[C@@H](CCCNC(=N)N)C(=O)N[C@@H](Cc1ccc(O)cc1)C(N)=O (Ac-RIK(X5)RY-NH2)	–	–	–	–	–	28	–	–	–	–	–
CC[C@H](C)[C@H](NC(=O)[C@@H](NC(=O)[C@H](CCCCNC(=O)Cc1ccc(/N=N/c2ccccc2)cc1)NC(=O)[C@H](CC(=O)O)NC(=O)[C@H](CO)NC(C)=O)[C@@H](C)O)C(N)=O (Ac-SDK(Phenylacetyl(4-E-phenylazo))TI-NH2)	14	–	18	5.6	31	2.6	17	–	–	–	–
CC[C@H](C)[C@H](NC(=O)[C@@H](NC(=O)[C@H](CCCCNC(=O)c1ccc(/N=N/c2ccc(N(C)C)cc2)cc1)NC(=O)[C@H](CC(=O)O)NC(=O)[C@H](CO)NC(C)=O)[C@@H](C)O)C(N)=O (Ac-SDK(X2)TI-NH2)	10	–	8.9	-1.1	3.2	11	2	7.8	–	–	–
CC[C@H](C)[C@H](NC(=O)[C@H](CCCCNC(=O)Cc1ccc(/N=N/c2ccccc2)cc1)NC(=O)[C@@H](NC(C)=O)C(C)C)C(=O)N[C@@H](CCCCN)C(=O)N[C@@H](CCCCN)C(N)=O (Ac-VK(Phenylacetyl(4-E-phenylazo))IKK-NH2)	–	–	–	–	–	0.64	–	–	–	–	–
